From ChEMBL document CHEMBL3826940, “Amphipathicity Determines Different Cytotoxic Mechanisms of Lysine- or Arginine-Rich Cationic Hydrophobic Peptides in Cancer Cells” (J Med Chem, 2016)
pIC50: −log10 of the molar value. Calls of active or inactive are those of the source. The rule behind the calls is not given here.

How the values were obtained:
[1] = Cytotoxicity against human 293T cells assessed as cell viability after 24 hrs by MTT assay; type: cell-based, HEK-293T; settings: for pIC50: Homo sapiens, HEK-293T
Summary of the method: (§1)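 MTT viability assay. Cells were seeded at 1 × 10^4 cells/well in complete medium and grown 24 h. Medium was replaced with fresh medium containing peptide over a concentration series and incubated 24 h. MTT (5 mg/mL) was added for 4 h, formazan was dissolved in DMSO, and A490 was read. IC50 was derived from mean ± SD of three independent experiments.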

[2] = Hemolytic activity in mouse RBC at 0.39 to 50 uM after 1 hr; type: ADME, cell-based; settings: erythrocyte
Summary of the method: (§2)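 Heparinized fresh mouse blood: RBCs were washed three times in 0.9% saline and diluted to 4.0 × 10^8 cells/mL. Peptides at various concentrations were incubated with the RBCs 1 h at 37 °C. After centrifugation at 1000 rpm for 10 min, supernatant absorbance was read at 540 nm, with 1% Triton X-100 set as 100% hemolysis.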

[3] = tested on: HeLa; test: Cytotoxicity against human HeLa cells assessed as cell viability after 24 hrs by MTT assay; type: functional, cell-based; summary of the method: as §1
[4] = Cytotoxicity against HLF assessed as cell viability after 24 hrs by MTT assay; parameters: species or system Homo sapiens; settings: for pIC50: Homo sapiens, HLF; summary of the method: as §1
[5] = tested on: MCF7; test: Cytotoxicity against human MCF7 cells assessed as cell viability after 24 hrs by MTT assay; type: functional, cell-based; settings: for pIC50: MCF7, 24 h; summary of the method: as §1
[6] = tested on: HUVEC; test: Cytotoxicity against HUVEC assessed as cell viability after 24 hrs by MTT assay; type: cell-based, Homo sapiens; settings: for pIC50: Homo sapiens, HUVEC; summary of the method: as §1
[7] = tested on: A549; test: Cytotoxicity against human A549 cells assessed as cell viability after 24 hrs by MTT assay; type: functional, cell-based; settings: for pIC50: A549, 24 h; summary of the method: as §1
[8] = Drug uptake in plasma membrane of human HeLa cells at 5 uM after 2 to 30 mins using iridium dye labeled compound by confocal microscopic method; type: ADME, cell-based
Summary of the method: (§3)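 Peptides were labelled at the N-terminal His with [Ir(ppy)2(H2O)2]OTf: 200 μM each, mixed 1:1 in PBS, 2 h at 37 °C in the dark. HeLa cells (1 × 10^5 per dish, grown 24 h) were exposed to 5 μM labelled peptide. Live-cell confocal images were taken at 0, 5 and 15 min (excitation 403 nm, emission 500–560 nm).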

[9] = tested on: HeLa; test: Cytotoxicity against human HeLa cells assessed as cell mortality at 5 uM after 5 mins by MTT assay; type: functional, cell-based
[10] = tested on: HeLa; test: Cytotoxicity against human HeLa cells assessed as cell mortality at 5 uM after 5 mins by Hoechst 33342/propidium iodide staining-based assay; type: functional
Summary of the method: (§4)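 HeLa cells treated with 5 μM peptide were co-stained with Hoechst 33342 (stains all nuclei) and propidium iodide (stains only membrane-compromised cells). Fluorescence imaging was done at time points up to 30 min.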

[11] = tested on: HeLa; test: Induction of morphological changes in human HeLa cells assessed as membrane fragmentation at 5 uM after 30 mins by microscopic method; type: functional, cell-based
Summary of the method: (§5)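 HeLa cells were co-incubated with 5 μM peptide for 30 min. Morphology was then examined under the microscope.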

[12] = tested on: HeLa; test: Induction of morphological changes in human HeLa cells assessed as membrane leakage at 5 uM after 30 mins by microscopic method; type: functional, cell-based; summary of the method: as §5
[13] = Hemolytic activity in mouse RBC after 1 hr; type: ADME, cell-based, Erythrocyte; settings: red blood cells; summary of the method: as §2
[14] = tested on: HeLa; test: Induction of apoptosis in human HeLa cells assessed as caspase-3 activation at 5 uM measured up to 4 hrs by caspase-glo assay; type: functional, cell-based
Summary of the method: (§6)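 Cells in 96-well plates were exposed to 5 μM peptide for 5, 10, 15 or 30 min, or 1, 2, 3 or 4 h. Caspase-Glo 3/7 reagent was added, the plate shaken 30 s and incubated 2 h at room temperature, and luminescence was read.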

[15] = tested on: HeLa; test: Cytotoxicity against human HeLa cells assessed as lethality at 5 uM at 0 degC after 30 mins by MTT assay; type: functional, cell-based
Summary of the method: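 HeLa cells were incubated with peptide over a range of concentrations at 0 or 37 °C for 30 min. Lethality was then measured by MTT, with A490 read after DMSO solubilization.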

[16] = tested on: HeLa; test: Induction of apoptosis in human HeLa cells assessed as early apoptotic cells at 5 uM after 15 mins by annexin V/FITC staining-based flow cytometric method (reference value: 0.1%); type: functional
Summary of the method: (§7)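 Cells were grown 24 h in 6-well plates, then exposed to 5 μM peptide for 15 min. They were collected, washed twice with PBS, and stained with annexin V-FITC plus PI for 20 min at room temperature in the dark before flow cytometry.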

[17] = tested on: HeLa; test: Selectivity index, ratio of IC50 for HLF to IC50 for human HeLa cells
[18] = tested on: HeLa; test: Induction of shrinkage of human HeLa cells at 5 uM after 30 mins by microscopic method; type: functional, cell-based; summary of the method: as §5
[19] = tested on: HeLa; test: Selectivity index, ratio of IC50 for HUVEC to IC50 for human HeLa cells
[20] = tested on: A549; test: Selectivity index, ratio of IC50 for human 293T cells to IC50 for human A549 cells; type: functional
[21] = tested on: A549; test: Selectivity index, ratio of IC50 for HLF to IC50 for human A549 cells
[22] = tested on: A549; test: Induction of reactive oxygen species generation in human A549 cells at 5 uM after 30 mins by DCFH-DA staining-based fluorescence assay; type: functional, cell-based
Summary of the method: (§8)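 Cells in 96-well plates were loaded with DCFH-DA for 20 min at 37 °C, then treated with or without 5 μM peptide for 30 min. After a PBS wash, DCF fluorescence was read at 485/535 nm and expressed as fold change versus untreated cells.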

[23] = tested on: MCF7; test: Selectivity index, ratio of IC50 for human 293T cells to IC50 for human MCF7 cells; type: functional
[24] = tested on: HeLa; test: Cytotoxicity against human HeLa cells assessed as lethality at 5 uM after 30 mins in presence of caspase-3 inhibitor Ac-DEVD-CHO by MTT assay; type: functional
Summary of the method: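 HeLa cells were seeded at 1 × 10^4 cells/well and grown 24 h. They were pretreated 30 min with 50 μM Ac-DEVD-CHO, then incubated with or without 5 μM peptide for 30 min. Survival was measured by MTT: 4 h with MTT, DMSO solubilisation, absorbance at 490 nm.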

[25] = tested on: HeLa; test: Induction of apoptosis in human HeLa cells assessed as caspase-3 activation at 5 uM after 5 mins by caspase-glo assay; type: functional, cell-based; summary of the method: as §6
[26] = Drug uptake in cytoplasm of human HeLa cells at 5 uM after 2 to 30 mins using iridium dye labeled compound by confocal microscopic method; type: ADME, cell-based; summary of the method: as §3
[27] = tested on: HeLa; test: Selectivity index, ratio of IC50 for human 293T cells to IC50 for human HeLa cells; type: functional
[28] = tested on: MCF7; test: Selectivity index, ratio of IC50 for HUVEC to IC50 for human MCF7 cells
[29] = tested on: HeLa; test: Induction of morphological changes in human HeLa cells at 5 uM after 30 mins by microscopic method; type: functional, cell-based; summary of the method: as §5
[30] = tested on: HeLa; test: Cytotoxicity against human HeLa cells assessed as lethality at 5 uM after 30 mins by MTT assay; type: functional
Summary of the method: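 HeLa cells were grown in DMEM with 10% FBS and seeded at 1 × 10^4 cells/well, then grown 24 h. Medium was replaced with fresh medium containing 5 μM peptide for 30 min. MTT was added for 4 h and formazan was dissolved in DMSO (10 min, 37 °C). Lethality was read as absorbance at 490 nm.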

[31] = tested on: HeLa; test: Induction of reactive oxygen species generation in human HeLa cells at 5 uM after 30 mins by DCFH-DA staining-based fluorescence assay; type: functional, cell-based; summary of the method: as §8
[32] = tested on: MCF7; test: Selectivity index, ratio of IC50 for HLF to IC50 for human MCF7 cells
[33] = tested on: HeLa; test: Induction of apoptosis in human HeLa cells assessed as late apoptotic cells at 5 uM after 15 mins by annexin V/FITC staining-based flow cytometric method relative to control; type: functional; summary of the method: as §7
[34] = tested on: HeLa; test: Cytotoxicity against human HeLa cells assessed as cell mortality at 5 uM after 6 hrs by MTT assay; type: functional, cell-based
[35] = tested on: HeLa; test: Induction of appearance of rounded human HeLa cells at 5 uM after 30 mins by microscopic method; type: functional, cell-based; summary of the method: as §5
[36] = tested on: MCF7; test: Induction of reactive oxygen species generation in human MCF7 cells at 5 uM after 30 mins by DCFH-DA staining-based fluorescence assay; type: functional, cell-based; summary of the method: as §8
[37] = tested on: HUVEC; test: Induction of reactive oxygen species generation in HUVEC at 5 uM after 30 mins by DCFH-DA staining-based fluorescence assay; type: cell-based; settings: human, 0.5 h; summary of the method: as §8
[38] = tested on: A549; test: Selectivity index, ratio of IC50 for HUVEC to IC50 for human A549 cells
[39] = tested on: HeLa; test: Induction of apoptosis in human HeLa cells assessed as caspase-3 cleavage at 5 uM after 5 mins by Western blot method; type: functional, cell-based
Summary of the method: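 HeLa cells (8 × 10^5 per 100 mm dish, grown 24 h) were exposed to 5 μM peptide for 5, 10 or 15 min. Lysates (with 1 mM PMSF) were run on 15% SDS-PAGE and blotted to PVDF. Blots were probed overnight at 4 °C with rabbit monoclonal anti-cleaved caspase-3, then HRP goat anti-rabbit, and detected by ECL with actin as loading control.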

[40] = tested on: HeLa; test: Cytotoxicity against human HeLa cells assessed as cell mortality at 5 uM after 30 mins by Hoechst 33342/propidium iodide staining-based assay; type: functional; summary of the method: as §4
[41] = Induction of reactive oxygen species generation in HLF at 5 uM after 30 mins by DCFH-DA staining-based fluorescence assay; settings: human, 0.5 h; summary of the method: as §8
[42] = tested on: HeLa; test: Induction of apoptosis in human HeLa cells assessed as necrotic cells at 5 uM after 15 mins by annexin V/FITC staining-based flow cytometric method relative to control; type: functional; summary of the method: as §7
[43] = Induction of reactive oxygen species generation in human 293T cells at 5 uM after 30 mins by DCFH-DA staining-based fluorescence assay; type: cell-based; settings: hek-293t, 0.5 h; summary of the method: as §8
[44] = tested on: HeLa; test: Induction of apoptosis in human HeLa cells assessed as viable cells at 5 uM after 15 mins by annexin V/FITC staining-based flow cytometric method (reference value: 99.8%); type: functional; settings: 0.25 h, read-out: Activity; summary of the method: as §7
[45] = tested on: HeLa; test: Induction of apoptosis in human HeLa cells assessed as caspase-3 activation at 5 uM after 1 to 4 hrs by caspase-glo assay; type: functional, cell-based; summary of the method: as §6

H-HGGKLLKLLKLKKLLKL-NH2
Activity ([1]; human, hek-293t): Non-toxic | Activity [2]: Non-toxic | pIC50 [3]: 4.46 | Activity ([4]; human, hlf): Non-toxic | Activity [5]: inactive | Activity ([6]; human, huvec): Non-toxic | Activity [7]: inactive

H-HGGRLLRLLRRLLRLLR-NH2
Drug uptake [8]: Active | pIC50 [1]: 5.02 | Activity [9]: Active | Activity [10]: Active | Activity [11]: Active | Activity [12]: Active | HC50 at 1 h [13]: 2900 nM | pIC50 [3]: 5.43 | Activity [14]: inactive | Activity [15]: Active | pIC50 [4]: 5.20 | pIC50 [5]: 5.60 | pIC50 [6]: 5.08 | pIC50 [7]: 5.37

CC(C)C[C@H](NC(=O)[C@H](CCCNC(=N)N)NC(=O)[C@H](CC(C)C)NC(=O)[C@H](CC(C)C)NC(=O)[C@H](CCCNC(=N)N)NC(=O)[C@H](CCCNC(=N)N)NC(=O)[C@H](CC(C)C)NC(=O)[C@H](CCCNC(=N)N)NC(=O)[C@H](CC(C)C)NC(=O)[C@H](CC(C)C)NC(=O)[C@H](CCCNC(=N)N)NC(=O)[C@H](CC(C)C)NC(=O)[C@H](CC(C)C)NC(=O)[C@H](CCCNC(=N)N)NC(=O)CNC(=O)CNC(=O)[C@@H](N)Cc1cnc[nH]1)C(N)=O
Activity [16]: 45.9% | Ratio IC50 [17]: 4 | Activity [18]: Active | Ratio IC50 [19]: 4 | Ratio IC50 [20]: 4 | Ratio IC50 [21]: 4 | pIC50 [1]: 4.38 | Activity [9]: inactive | Activity [22]: Active | Ratio IC50 [23]: 4 | Activity [24]: 20% | Activity [25]: Active | Activity [10]: inactive | Drug uptake [26]: Active | Ratio IC50 [27]: 4 | Ratio IC50 [28]: 4 | Activity [29]: inactive | Activity [30]: 56% | Activity [31]: Active | Ratio IC50 [32]: 4 | Activity [33]: 7.7% | Activity [34]: Active | HC50 at 1 h [13]: > 200000 nM | Activity [35]: Active | Activity [36]: Active | Activity [37]: Non-toxic | Ratio IC50 [38]: 4 | pIC50 [3]: 5.38 | Activity [39]: Active | Activity [40]: Active | Activity [41]: Non-toxic | Activity [42]: 0.1% | Activity [43]: Non-toxic | Activity [15]: inactive | viability at 5 µM [44]: 46.3% | pIC50 [4]: 4.67 | Activity [45]: inactive | pIC50 [5]: 5.35 | pIC50 [6]: 4.72 | pIC50 [7]: 5.32
